Results on 1 compound are retold here after ChEMBL document CHEMBL5149988, “Structure-Based Design of Selective Salt-Inducible Kinase Inhibitors” (J Med Chem, 2021).

This data set can be described thus: Metabolic stability in Sprague-Dawley rat liver microsomes assessed as parent compound remaining incubated for 1 hrs by HPLC analysis. The data set is classed as ADME, Microsome. The following applies: read-out: Stability. The method in brief:
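Rat (Sprague-Dawley) activated liver microsome mix; compound incubated at 37 °C and sampled at 0, 15, 30 and 60 min. Unmetabolized parent quantified by HPLC.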

As to `CNc1ncc2cc(-c3ccc(-c4ncccc4F)cc3Cl)c(=O)n(C[C@H]3OC[C@H](N)CO3)c2n1`, the remaining at 1 h is more than 90%.
